Activity calls are given as the source filed them. No cut-off for these calls is given here.
Assays:
[1] = molecular target: Potassium voltage-gated channel subfamily A member 5 (Homo sapiens, UniProt P22460); test: Inhibition of recombinant human Kv1.5 expressed in mouse L929 cells by patch clamp assay; format: cell-based
How it was run: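 Whole-cell patch clamp of IKur current in mouse L-929 cells transfected with human KV1.5 and stably expressing the channel.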

[2] = Protein binding in human plasma; format: ADME, cell-free; conditions: read-out: PPB
[3] = Inhibition of sodium channel (unknown origin); set-up: species or system Homo sapiens
[4] = Half life in mouse at 2 mg/kg, iv or 5 mg/kg, po; format: ADME, organism-based; conditions: in vivo
How it was run: (§1)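 Single-dose PK study in mouse and rat (2 mg/kg iv, 5 mg/kg po), cynomolgus monkey (1 mg/kg iv and po) and dog (0.1 mg/kg iv, 1 mg/kg po). Dosing vehicle was 1:4:5 EtOH/propylene glycol/PEG400. Clearance, Vss, half-life, Cmax, Tmax, AUC (μM h) and oral %F were derived from plasma levels.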

[5] = Cmax in mouse at 2 mg/kg, iv or 5 mg/kg, po; format: ADME, organism-based; conditions: in vivo; how it was run: as §1
[6] = Tmax in mouse at 2 mg/kg, iv or 5 mg/kg, po; format: ADME, organism-based; conditions: in vivo
How it was run: (§2)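 Single-dose PK in mouse and rat (2 mg/kg iv, 5 mg/kg po), cynomolgus monkey (1 mg/kg iv and po) and dog (0.1 mg/kg iv, 1 mg/kg po). Dosing vehicle was 1:4:5 EtOH/propylene glycol/PEG400. Parameters reported: clearance, Vss, half-life, Cmax, Tmax, AUC and oral bioavailability.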

[7] = Oral bioavailability in mouse at 5 mg/kg; format: ADME, organism-based; conditions: in vivo; how it was run: as §2
[8] = Clearance in rat at 2 mg/kg, iv or 5 mg/kg, po; format: ADME, organism-based; conditions: in vivo; how it was run: as §1
[9] = Half life in rat at 2 mg/kg, iv or 5 mg/kg, po; format: ADME, organism-based; conditions: in vivo; how it was run: as §1
[10] = Tmax in rat at 2 mg/kg, iv or 5 mg/kg, po; format: ADME, organism-based; conditions: in vivo; how it was run: as §2
[11] = Oral bioavailability in rat at 5 mg/kg; format: ADME, organism-based; conditions: in vivo; how it was run: as §2
[12] = Oral bioavailability in rat at 5 mg/kg using crystalline form; format: ADME, organism-based; conditions: in vivo
[13] = Clearance in cynomolgus monkey at 1 mg/kg, iv or 1 mg/kg, po; format: ADME, organism-based, Macaca fascicularis; conditions: in vivo; how it was run: as §1
[14] = Volume of distribution at steady state in cynomolgus monkey at 1 mg/kg, iv or 1 mg/kg, po; format: ADME, organism-based, Macaca fascicularis; conditions: in vivo, read-out: Vdss; how it was run: as §2
[15] = Cmax in cynomolgus monkey at 1 mg/kg, iv or 1 mg/kg, po; format: ADME, organism-based, Macaca fascicularis; conditions: in vivo; how it was run: as §1
[16] = Tmax in cynomolgus monkey at 1 mg/kg, iv or 1 mg/kg, po; format: ADME, organism-based, Macaca fascicularis; conditions: in vivo; how it was run: as §2
[17] = AUC in cynomolgus monkey at 1 mg/kg, iv or 1 mg/kg, po; format: ADME, organism-based, Macaca fascicularis; conditions: in vivo; how it was run: as §1
[18] = Oral bioavailability in cynomolgus monkey at 1 mg/kg using crystalline form; format: ADME, organism-based, Macaca fascicularis; conditions: in vivo
How it was run: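 Oral %F in cynomolgus monkey at 1 mg/kg po, with the compound given as a micronized crystalline suspension rather than the solution vehicle (iv reference dose 1 mg/kg).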

[19] = Clearance in dog at 0.1 mg/kg, iv or 1 mg/kg, po; format: ADME, organism-based, Canis lupus familiaris; conditions: in vivo; how it was run: as §1
[20] = Half life in dog at 0.1 mg/kg, iv or 1 mg/kg, po; format: ADME, organism-based, Canis lupus familiaris; conditions: in vivo; how it was run: as §1
Oryctolagus cuniculus [21] = test: Antiatrial fibrillation activity in methoxamine-sensitised rabbit assessed as increase in atrial effective refractory period at 1 mg/kg, iv administered as 20 mins infusion relative to control; format: functional
How it was run: (§3)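 Rabbit, iv dosing at 1 or 3 mg/kg. AERP was measured at 10, 20 and 30 min time points as % prolongation, and plasma compound concentration was measured at the same time points and correlated with the AERP change.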

[22] = Plasma concentration in methoxamine-sensitised rabbit at 1 mg/kg, iv administered as 20 mins infusion; format: ADME, organism-based, Oryctolagus cuniculus
Oryctolagus cuniculus [23] = test: Antiatrial fibrillation activity in methoxamine-sensitised rabbit assessed as increase in atrial effective refractory period at 3 mg/kg, iv administered as 20 mins infusion relative to control; format: functional; how it was run: as §3
Oryctolagus cuniculus [24] = test: Antiatrial fibrillation activity in methoxamine-sensitised rabbit assessed as increase in atrial effective refractory period at 3 mg/kg, iv administered as 30 mins infusion relative to control; format: functional; how it was run: as §3
[25] = Plasma concentration in methoxamine-sensitised rabbit at 3 mg/kg, iv administered as 10 mins infusion; format: ADME, organism-based, Oryctolagus cuniculus
[26] = Plasma concentration in methoxamine-sensitised rabbit at 3 mg/kg, iv administered as 20 mins infusion; format: ADME, organism-based, Oryctolagus cuniculus
[27] = Plasma concentration in methoxamine-sensitised rabbit at 3 mg/kg, iv administered as 30 mins infusion; format: ADME, organism-based, Oryctolagus cuniculus
Oryctolagus cuniculus [28] = test: Antiatrial fibrillation activity in methoxamine-sensitised rabbit assessed as increase in atrial effective refractory period at 0.17 mg/kg, iv administered as 30 mins infusion relative to control; format: functional
How it was run: (§4)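 Rabbit, iv infusion of compound in DMF (0.17 mg/mL) with a 0.17 mg/kg maintenance dose. AERP was normalized to DMF vehicle, with time counted from the start of the maintenance infusion. Tissues were collected after 30 min. n = 3 rabbits; means ± standard error.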

Oryctolagus cuniculus [29] = test: Antiatrial fibrillation activity in methoxamine-sensitised rabbit assessed as increase in atrial effective refractory period at 0.17 mg/kg, iv measured 15 mins post infusion relative to control; format: functional; how it was run: as §4
Oryctolagus cuniculus [30] = test: Antiatrial fibrillation activity in methoxamine-sensitised rabbit assessed as plasma concentration required to show increase in atrial effective refractory period at 0.17 mg/kg, iv administered as 1 min infusion; format: functional, organism-based; how it was run: as §4
Oryctolagus cuniculus [31] = test: Antiatrial fibrillation activity in methoxamine-sensitised rabbit assessed as plasma concentration required to show increase in atrial effective refractory period at 0.17 mg/kg, iv administered as 15 mins infusion; format: functional, organism-based; how it was run: as §4
Oryctolagus cuniculus [32] = test: Antiatrial fibrillation activity in methoxamine-sensitised rabbit assessed as plasma concentration required to show increase in atrial effective refractory period at 0.17 mg/kg, iv measured 30 mins post infusion; format: functional, organism-based; how it was run: as §4
Canis familiaris = test: Antiarrhythmic activity in mongrel dog heart failure model assessed as reduction in mean number of pacing-induced atrial fibrillation at 0.1 to 0.3 mg/kg, po; format: functional, organism-based; conditions: Canis lupus familiaris
How it was run: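 Simultaneous atrio-ventricular pacing dog model of atrial arrhythmia. Compound was given orally at 0.1 or 0.3 mg/kg in 10% EtOH/40% propylene glycol/50% PEG 400. AF inducibility was scored as mean number of AF inductions and total AF duration, with QTc monitored and plasma concentration measured. n = 7 control, 5 (0.1 mg/kg) and 6 (0.3 mg/kg) dogs.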

Plasma = test: Plasma concentration in pacing-induced mongrel dog heart failure model at 0.3 mg/kg, po; format: ADME, organism-based, Canis lupus familiaris; conditions: in vivo
How it was run: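 Simultaneous atrio-ventricular pacing dog model used to measure AF inducibility. Dogs were dosed orally at 0.1 mg/kg (n = 5) or 0.3 mg/kg (n = 6) in 10% EtOH/40% propylene glycol/50% PEG 400, and plasma concentration was measured alongside AF inductions and QTc.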

Salmonella typhimurium = test: Genotoxicity in Salmonella typhimurium by Ames test; format: toxicity; conditions: salmonella enterica subsp. enterica serovar typhimurium
[33] = Solubility of the compound in pH 1 to 8 solution using crystalline form; format: physicochemical
Rhesus monkey = test: Drug absorption in monkey famotidine model at 10 mg/kg; format: ADME, organism-based, Macaca mulatta; conditions: in vivo

Potassium voltage-gated channel subfamily A member 5, sequence (P22460 whole entry): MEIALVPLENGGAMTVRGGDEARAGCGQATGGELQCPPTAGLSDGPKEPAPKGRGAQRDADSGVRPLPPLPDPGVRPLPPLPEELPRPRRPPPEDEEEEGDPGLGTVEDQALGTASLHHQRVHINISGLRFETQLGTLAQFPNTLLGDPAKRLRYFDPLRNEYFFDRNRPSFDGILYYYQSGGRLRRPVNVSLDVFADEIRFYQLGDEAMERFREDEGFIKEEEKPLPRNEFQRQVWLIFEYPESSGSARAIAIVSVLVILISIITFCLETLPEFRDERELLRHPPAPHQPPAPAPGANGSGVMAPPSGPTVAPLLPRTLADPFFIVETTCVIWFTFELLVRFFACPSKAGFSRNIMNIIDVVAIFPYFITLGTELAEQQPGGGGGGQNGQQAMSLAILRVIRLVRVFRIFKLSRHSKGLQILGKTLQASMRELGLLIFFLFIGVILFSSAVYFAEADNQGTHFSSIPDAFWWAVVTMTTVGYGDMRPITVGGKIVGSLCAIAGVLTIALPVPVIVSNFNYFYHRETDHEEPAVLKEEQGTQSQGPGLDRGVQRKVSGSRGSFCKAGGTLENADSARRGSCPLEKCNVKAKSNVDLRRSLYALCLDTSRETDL

NS(=O)(=O)c1cncc(-c2nc(NCc3ccccn3)c3c(-c4ccccc4)cccc3n2)c1 [BMS-919373]
IC50 [1]: 46 to 50 nM
fraction unbound [2]: < 0.01
IC50 [3]: > 10000 nM
half-life [4]: 2 h
Cmax [5]: 4000 nM
Tmax [6]: 0.5 h
bioavailability [7]: 100%
clearance [8]: 3.3 mL/min/kg
half-life [9]: 3.2 h
Tmax [10]: 2.6 h
bioavailability [11]: 100%
bioavailability [12]: 35%
clearance [13]: 3.2 mL/min/kg
Vd [14]: 1.2 L/kg
Cmax [15]: 900 nM
Tmax [16]: 4.9 h
AUC [17]: 11 µM·h
bioavailability [18]: 54%
clearance [19]: 0.05 mL/min/kg
half-life [20]: 51 h
Activity (Oryctolagus cuniculus [21]): 10.6%
concentration at 20 min [22]: 1100 nM
Activity (Oryctolagus cuniculus [23]): 16.2%
Activity (Oryctolagus cuniculus [24]): 21.6 - 22%
concentration at 10 min [25]: 2300 nM
concentration at 20 min [26]: 3600 nM
concentration at 0.5 h [27]: 3300 nM
Activity (Oryctolagus cuniculus [28]): 12.7%
Activity (Oryctolagus cuniculus [29]): 9.5%
Cp (Oryctolagus cuniculus [30]): 0.42 µM
Cp (Oryctolagus cuniculus [31]): 0.16 µM
Cp (Oryctolagus cuniculus [32]): 0.09 µM
Activity (Canis familiaris): Active
concentration (Plasma): 1840 nM
Activity (Salmonella typhimurium): Non-Toxic
solubility [33]: Soluble
Drug absorption (Rhesus monkey): Active

From ChEMBL document CHEMBL4014310, “Selective IKur Inhibitors for the Potential Treatment of Atrial Fibrillation: Optimization of the Phenyl Quinazoline Series Leading to Clinical Candidate 5-[5-Phenyl-4-(pyridin-2-ylmethylamino)quinazolin-2-yl]pyridine-3-sulfonamide” (J Med Chem, 2017)
